ChEMBL document CHEMBL3112444, “Synthesis and anticancer activity of focused compound libraries from the natural product lead, oroidin” (2014)

Columns and labels:
DU-145 [1] = assay: Cytotoxicity against human DU145 cells assessed as growth inhibition at 25 uM after 72 hrs by MTT assay relative to control; type: functional; conditions: DU-145, 72 h, read-out: GI
Summary of the method: (§1)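 Cells in logarithmic growth kept in DMEM with 10% FBS, 10 mM sodium bicarbonate, penicillin 100 IU/mL, glutamine 4 mM, at 37 °C under 5% CO2. Plated in duplicate at 2500–4000 cells/well. Compound (30 mM DMSO stock) added 24 h after plating. MTT read at 540 nm after 72 h exposure.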

[2] = Cytotoxicity against human SJ-G2 cells assessed as growth inhibition at 25 uM after 72 hrs by MTT assay relative to control; type: functional; conditions: SJ-G2, 72 h, read-out: GI; summary of the method: as §1
[3] = Cytotoxicity against human SJ-G2 cells assessed as growth inhibition after 72 hrs by MTT assay; type: functional; conditions: SJ-G2, 72 h; summary of the method: as §1
[4] = Cytotoxicity against human H460 cells assessed as growth inhibition after 72 hrs by MTT assay; type: functional; conditions: NCI-H460, 72 h; summary of the method: as §1
[5] = Cytotoxicity against human MIA cells assessed as growth inhibition at 25 uM after 72 hrs by MTT assay relative to control; type: functional; conditions: read-out: GI; summary of the method: as §1
[6] = Cytotoxicity against human U87 cells assessed as growth inhibition at 25 uM after 72 hrs by MTT assay relative to control; type: functional, U-87MG ATCC; conditions: U-87 MG, read-out: GI; summary of the method: as §1
[7] = Cytotoxicity against mouse SMA cells assessed as growth inhibition at 25 uM after 72 hrs by MTT assay relative to control; type: functional; conditions: read-out: GI; summary of the method: as §1
DU-145 [8] = assay: Cytotoxicity against human DU145 cells assessed as growth inhibition after 72 hrs by MTT assay; type: functional; conditions: DU-145, 72 h; summary of the method: as §1
A2780 [9] = assay: Cytotoxicity against human A2780 cells assessed as growth inhibition after 72 hrs by MTT assay; type: functional; conditions: A2780, 72 h; summary of the method: as §1
MCF7 [10] = assay: Cytotoxicity against human MCF7 cells assessed as growth inhibition at 25 uM after 72 hrs by MTT assay relative to control; type: functional; conditions: MCF7, 72 h, read-out: GI; summary of the method: as §1
SW480 [11] = assay: Cytotoxicity against human SW480 cells assessed as growth inhibition at 25 uM after 72 hrs by MTT assay relative to control; type: functional; conditions: SW480, 72 h, read-out: GI; summary of the method: as §1
HT-29 [12] = assay: Cytotoxicity against human HT-29 cells assessed as growth inhibition after 72 hrs by MTT assay; type: functional; conditions: HT-29, 72 h; summary of the method: as §1
A-431 [13] = assay: Cytotoxicity against human A431 cells assessed as growth inhibition after 72 hrs by MTT assay; type: functional; conditions: A-431, 72 h; summary of the method: as §1
HT-29 [14] = assay: Cytotoxicity against human HT-29 cells assessed as growth inhibition at 25 uM after 72 hrs by MTT assay relative to control; type: functional; conditions: HT-29, 72 h, read-out: GI; summary of the method: as §1
MCF7 [15] = assay: Cytotoxicity against human MCF7 cells assessed as growth inhibition after 72 hrs by MTT assay; type: functional; conditions: MCF7, 72 h; summary of the method: as §1
[16] = Cytotoxicity against human MIA cells assessed as growth inhibition after 72 hrs by MTT assay; type: functional; summary of the method: as §1
SW480 [17] = assay: Cytotoxicity against human SW480 cells assessed as growth inhibition after 72 hrs by MTT assay; type: functional; conditions: SW480, 72 h; summary of the method: as §1
[18] = Cytotoxicity against human H460 cells assessed as growth inhibition at 25 uM after 72 hrs by MTT assay relative to control; type: functional; conditions: NCI-H460, 72 h, read-out: GI; summary of the method: as §1
[19] = Cytotoxicity against human U87 cells assessed as growth inhibition after 72 hrs by MTT assay; type: functional, U-87MG ATCC; conditions: U-87 MG; summary of the method: as §1
A-431 [20] = assay: Cytotoxicity against human A431 cells assessed as growth inhibition at 25 uM after 72 hrs by MTT assay relative to control; type: functional; conditions: A-431, 72 h, read-out: GI; summary of the method: as §1
A2780 [21] = assay: Cytotoxicity against human A2780 cells assessed as growth inhibition at 25 uM after 72 hrs by MTT assay relative to control; type: functional; conditions: A2780, 72 h, read-out: GI; summary of the method: as §1
[22] = Cytotoxicity against mouse SMA cells assessed as growth inhibition after 72 hrs by MTT assay; type: functional; summary of the method: as §1
[23] = Cytotoxicity against human BE(2)-C cells assessed as growth inhibition at 25 uM after 72 hrs by MTT assay relative to control; type: functional; conditions: read-out: GI; summary of the method: as §1
[24] = Cytotoxicity against human BE(2)-C cells assessed as growth inhibition after 72 hrs by MTT assay; type: functional; summary of the method: as §1

O=C(NCc1ccc(-c2ccccc2)cc1)c1cc(Br)c(Br)[nH]1
inhibition of growth at 25 µM (DU-145 [1]): 64% | inhibition of growth at 25 µM [2]: 17% | GI50 [3]: > 50 µM | GI50 [4]: 21 µM | inhibition of growth at 25 µM [5]: 82% | inhibition of growth at 25 µM [6]: 58% | inhibition of growth at 25 µM [7]: 59% | GI50 (DU-145 [8]): 2600 nM | GI50 (A2780 [9]): 6.4 µM | inhibition of growth at 25 µM (MCF7 [10]): 70% | inhibition of growth at 25 µM (SW480 [11]): 97% | GI50 (HT-29 [12]): 3.4 µM | GI50 (A-431 [13]): 3.7 µM | inhibition of growth at 25 µM (HT-29 [14]): 78% | GI50 (MCF7 [15]): 3.1 µM | GI50 [16]: 3.4 µM | GI50 (SW480 [17]): 2400 nM | inhibition of growth at 25 µM [18]: 61% | GI50 [19]: > 50 µM | inhibition of growth at 25 µM (A-431 [20]): 90% | inhibition of growth at 25 µM (A2780 [21]): 66% | GI50 [22]: 17 µM | inhibition of growth at 25 µM [23]: 57% | GI50 [24]: 4.2 µM
